Tests used:
[1] = folding enthalpy; higher = less favourable; fluorescence melt of hairpins on a sequencing array, two-state fit; details: sodium 0.088 M
Summary of the method: (§1)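 Hairpins were imaged by Cy3 fluorescence on a sequenced MiSeq flow cell with annealed Cy3 and quencher oligos, in 50 mM Na-HEPES pH 8.0, 25 mM NaCl, in 2.5 °C steps up to 60 °C. Bootstrapped two-state fits of normalised signals gave melting temperature and folding enthalpy. Four replicates were combined by inverse variance, and fitted temperatures were raised by 9.35 °C to match UV melts.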

[2] = melting temperature; fluorescence melt of hairpins on a sequencing array, two-state fit, raised by 9.35 °C to match UV melts; details: sodium 0.088 M
Summary of the method: as §1

Row | Sequence | folding enthalpy [1] | Tm [2]
1 | GAGCCCGGAAACGGACCC (.(.(((....))).).) | -46.7 kJ/mol | 25.7 °C
2 | GAGCCCGGAAACGGGCCC (.(((((....))))).) | -30.4 kJ/mol | 49.7 °C
3 | GAGCCGGGAAACCGACCC (.(.(((....))).).) | -58.3 kJ/mol | 30.1 °C
4 | GAGCCGGGAAACCGGTTC ((.((((....)))).)) | -145 kJ/mol | 55 °C
5 | GAGCCTGGAAACAGGTTC ((.((((....)))).)) | -114 kJ/mol | 49.5 °C
6 | GAGCGAACGAAAGTTCTC (((..(((....)))))) | -39.2 kJ/mol | 27.4 °C
7 | GAGCGAGAAATCGCTC ((((((....)))))) | -127 kJ/mol | 67.4 °C
8 | GAGCGAGCGAAAGCTCTC (((..(((....)))))) | -34.6 kJ/mol | 35.5 °C
9 | GAGCGCGAAAGCGAACTC ((((((....)))..))) | -63.8 kJ/mol | 49 °C
10 | GAGCGCGAAAGCGCACTC ((((((....)))..))) | -41.8 kJ/mol | 60.4 °C
11 | GAGCGCGAAAGCGCCTC ((((((....))).))) | -31.8 kJ/mol | 58.1 °C
12 | GAGCGCGGAAACGCGTTC ((.((((....)))).)) | -70.5 kJ/mol | 57.4 °C
13 | GAGCGGCGAAAGCCCCTC (((.(((....))).))) | -58.9 kJ/mol | 46.7 °C
14 | GAGCGGCGAAAGCCCTC (((.(((....)))))) | -67.4 kJ/mol | 53 °C
15 | GAGCTACCGAAAGGTCTC (((..(((....)))))) | -56.5 kJ/mol | 27.6 °C
16 | GAGCTAGGAAACTAACTC (((.(((....))).))) | -83.2 kJ/mol | 30.4 °C
17 | GAGCTAGGAAACTAGCCC (.(((((....))))).) | -54.2 kJ/mol | 40.4 °C
18 | GAGCTAGGAAACTAGTTC ((.((((....)))).)) | -112 kJ/mol | 37.2 °C
19 | GAGCTCCGAAAGGATCTC (((.(((....))).))) | -105 kJ/mol | 46.4 °C
20 | GAGCTGCGAAAGCACTC (((.(((....)))))) | -85.5 kJ/mol | 46.2 °C
21 | GAGCTGGGAAACCGGCTC ((((.((....)).)))) | -161 kJ/mol | 59.2 °C
22 | GAGGAACGAAAGTTACTC (((.(((....))).))) | -164 kJ/mol | 54.5 °C
23 | GAGGAACGAAAGTTGCTC (((.(((....))).))) | -200 kJ/mol | 53.9 °C

Row | Sequence | folding enthalpy [1] | Tm [2]
24 | GAGGAAGAAATTCCTC ((((((....)))))) | -105 kJ/mol | 47.7 °C
25 | GAGGAAGGAAACCTCCTC (((((.(....).))))) | -108 kJ/mol | 36.6 °C
26 | GAGGACGAAAGTCCCCTC ((((((....)))..))) | -43.1 kJ/mol | 42.7 °C
27 | GAGGACGAAAGTCCCTC ((((((....))).))) | -47.2 kJ/mol | 51.2 °C
28 | GAGGACGAAAGTCGACTC ((((((....)))..))) | -62.3 kJ/mol | 40.6 °C
29 | GAGGACGAAAGTCGCTC ((((((....))).))) | -74.6 kJ/mol | 46 °C
30 | GAGGACGAAAGTCTACTC ((((((....)))..))) | -50.2 kJ/mol | 36.8 °C
31 | GAGGACGAAAGTCTCCTC ((((((....)))..))) | -62.5 kJ/mol | 36.3 °C
32 | GAGGAGACGAAAGTCCTC (((..(((....)))))) | -64.9 kJ/mol | 40.8 °C
33 | GAGGAGCGAAAGCTACTC (((.(((....))).))) | -132 kJ/mol | 64.8 °C
34 | GAGGAGGCGAAAGCCCTC (((..(((....)))))) | -59 kJ/mol | 44.1 °C
35 | GAGGATGGAAACATCCCC (.(((((....))))).) | -48.2 kJ/mol | 42.8 °C
36 | GAGGCACGAAAGTGTCTC (((.(((....))).))) | -121 kJ/mol | 64.5 °C
37 | GAGGCCGAAAGGCCACTC ((((((....)))..))) | -42.6 kJ/mol | 60.4 °C
38 | GAGGCCGAAAGGCGACTC ((((((....)))..))) | -53.2 kJ/mol | 44.7 °C
39 | GAGGGACGAAAGTCACTC (((.(((....))).))) | -131 kJ/mol | 65.6 °C
40 | GAGGGAGGAAACCCCCTC (((((.(....).))))) | -119 kJ/mol | 46.3 °C
41 | GAGGGCGAAAGCCAACTC ((((((....)))..))) | -54.4 kJ/mol | 41.7 °C
42 | GAGGGCGAAAGCCGACTC ((((((....)))..))) | -54.3 kJ/mol | 44.6 °C
43 | GAGGGCGAAAGCCGCTC ((((((....))).))) | -54.4 kJ/mol | 54.5 °C
44 | GAGGGGCGAAAGCCTCTC (((.(((....))).))) | -97.3 kJ/mol | 58 °C
45 | GAGGGGGCGAAAGCCCTC (((..(((....)))))) | -32.8 kJ/mol | 40.6 °C
46 | GAGGGTGCGAAAGCACTC (((..(((....)))))) | -36 kJ/mol | 41.1 °C

Row | Sequence | folding enthalpy [1] | Tm [2]
47 | GAGGTAGCGAAAGCTCTC (((..(((....)))))) | -56.7 kJ/mol | 38 °C
48 | GAGGTAGGAAACTACTTC ((.((((....)))).)) | -126 kJ/mol | 32.5 °C
49 | GAGGTCACGAAAGTGCTC (((..(((....)))))) | -55.9 kJ/mol | 30.7 °C
50 | GAGGTCGGAAACGGCCTC ((((.((....)).)))) | -175 kJ/mol | 62.3 °C
51 | GAGGTGCGAAAGCATCTC (((.(((....))).))) | -142 kJ/mol | 59.3 °C
52 | GAGGTGGAAACACCTC ((((((....)))))) | -139 kJ/mol | 63.4 °C
53 | GAGGTGGGAAACCGCTTC ((.(.((....)).).)) | -80.1 kJ/mol | 50 °C
54 | GAGGTTGGAAACAACCCC (.(((((....))))).) | -55.2 kJ/mol | 40.5 °C
55 | GAGGTTGGAAACGACTTC ((.((.(....).)).)) | -104 kJ/mol | 35.2 °C
56 | GAGTAACGAAAGTTGCTC (((.(((....))).))) | -218 kJ/mol | 53.2 °C
57 | GAGTAAGCGAAAGCTCTC (((..(((....)))))) | -56.2 kJ/mol | 35.7 °C
58 | GAGTACCGAAAGGTGCTC (((.(((....))).))) | -153 kJ/mol | 60.6 °C
59 | GAGTACCGAAAGGTTCTC (((.(((....))).))) | -129 kJ/mol | 47.9 °C
60 | GAGTACGAAAGTACGCTC ((((((....)))..))) | -68.4 kJ/mol | 53.9 °C
61 | GAGTACGAAAGTAGGCTC ((((((....)))..))) | -82 kJ/mol | 36.1 °C
62 | GAGTAGGGAAACCCACTC ((((.((....)).)))) | -134 kJ/mol | 39.6 °C
63 | GAGTATGGAAACACACTC ((((.((....)).)))) | -104 kJ/mol | 31.7 °C
64 | GAGTATGGAAACATATTC ((.((((....)))).)) | -88.7 kJ/mol | 30.8 °C
65 | GAGTCACCGAAAGGTCTC (((..(((....)))))) | -52.9 kJ/mol | 28.1 °C
66 | GAGTCACGAAAGTGCTC (((.(((....)))))) | -99.6 kJ/mol | 48.6 °C
67 | GAGTCAGGAAACTAACTC ((((.((....)).)))) | -51.8 kJ/mol | 25.4 °C
68 | GAGTCCCCGAAAGGGCTC (((..(((....)))))) | -80.2 kJ/mol | 44.4 °C
69 | GAGTCCGAAAGGATCTC ((((((....))).))) | -130 kJ/mol | 50 °C

Row | Sequence | folding enthalpy [1] | Tm [2]
70 | GAGTCCGGAAACGAACTC ((((.((....)).)))) | -145 kJ/mol | 41.7 °C
71 | GAGTCGGAAACGACTC ((((((....)))))) | -157 kJ/mol | 65.9 °C
72 | GAGTCTACGAAAGTACTC (((..(((....)))))) | -62.8 kJ/mol | 27.2 °C
73 | GAGTCTGGAAACAGACCC (.(((((....))))).) | -59.5 kJ/mol | 38 °C
74 | GAGTCTGGAAACAGACTC (((((((....))))))) | -167 kJ/mol | 65.3 °C
75 | GAGTGACGAAAGTCGCTC (((.(((....))).))) | -163 kJ/mol | 64.8 °C
76 | GAGTGAGGAAACTCACCC (.(((((....))))).) | -58 kJ/mol | 39.4 °C
77 | GAGTGAGGAAACTCGCTC (((.(((....))).))) | -208 kJ/mol | 50.6 °C
78 | GAGTGAGGAAACTCGTTC ((..(((....)))..)) | -49.4 kJ/mol | 27.6 °C
79 | GAGTGCACGAAAGTGCTC (((..(((....)))))) | -31.5 kJ/mol | 37.4 °C
80 | GAGTGCCGAAAGGCCCTC (((.(((....))).))) | -76.6 kJ/mol | 51.3 °C
81 | GAGTGCCGAAAGGCTCTC (((.(((....))).))) | -107 kJ/mol | 56.4 °C
82 | GAGTGCGAAAGCAATCTC ((((((....)))..))) | -89.5 kJ/mol | 53.7 °C
83 | GAGTGCGAAAGCACACTC ((((((....)))..))) | -52.5 kJ/mol | 58.6 °C
84 | GAGTGCGAAAGCACCCTC ((((((....)))..))) | -43.5 kJ/mol | 45.1 °C
85 | GAGTGCGAAAGCAGACTC ((((((....)))..))) | -76 kJ/mol | 44.4 °C
86 | GAGTGCGAAAGCAGCCTC ((((((....)))..))) | -55.2 kJ/mol | 34.5 °C
87 | GAGTGCGAAAGCATCCTC ((((((....)))..))) | -42.8 kJ/mol | 33 °C
88 | GAGTGCGAAAGCATTCTC ((((((....)))..))) | -90 kJ/mol | 52.3 °C
89 | GAGTGCGCGAAAGCGCTC (((..(((....)))))) | -25 kJ/mol | 32 °C
90 | GAGTGCGGAAACACACTC (((((.(....).))))) | -119 kJ/mol | 47.5 °C
91 | GAGTGGGGAAACCTACTC ((((.((....)).)))) | -128 kJ/mol | 46.4 °C

— the array DNA melting data of Ke et al. (doi:10.1101/2024.01.08.574731)
